Vif inh: blocks HIV Vif function | inhibition, % at 7.49 µM | actives 0.35% (n = 340,000) | HEK293T cells, Vif self-association by quenched fluorescence, imaging, 24 h | AID 602346; in the data active = inhibition above about 50%, passing the limit was not always enough
SR-BI DiI inh: mouse SR-BI HDL lipid transfer inhibition | inhibition, % at 12.5 µM | actives 0.96% (n = 320,000) | AID 488896 | Q61009 | ldlA[mSR-BI] CHO cells, DiI-HDL uptake fluorescence, 3 h;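 active = mean replicate inhibition of at least 70% and a set share of replicates each scoring 70 or more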;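 also: 0% = median of neutral control wells and 100% = median of positive control wells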
CaV13 FRET inh: Disruptors of the CACNA1D IQ motif to Ca2+-dependent inactivation inhibitor domain association, primary screening, Förster resonance energy transfer in intact living … | HEK cells, CFP/YFP FRET ICDI-IQ, plate reader, 10 min; percent FRET-ratio fall versus neutral wells | AID 743397 | actives 0.098% (n = 340,000) | inhibition, % at 12.3 µM;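 active = mean replicate inhibition of at least 30% and at least 1% of replicates passing that level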;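 also: 0% = median of the neutral control wells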
V-ATPase pHluor: yeast V-ATPase proton transport regulation by pHLuorin. S. cerevisiae, pHLuorin cytosolic pH fluorescence. response, % at 10 µM. AID 504577. actives 0.37% (n = 350,000); in the data active = response mostly above about 7.3%, no sharp cut-off; inactive = mostly below about 5.4%; also: actives read high
SR-BI DiI-HDL act: activators of SR-BI mediated HDL lipid uptake; CHO ldlA[mSR-BI] cells, DiI-HDL uptake fluorescence, 3 h; 100 = double the neutral-control signal; activation, % at 12.5 µM; actives 0.096% (n = 320,000); AID 504775;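 active = mean replicate activation of at least 60% and every replicate at or above 60%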;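 also: 0% = median plate neutral-control signal and 100% = twice that signal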
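Test system: SR-BI-overexpressing, LDLR-lacking CHO cells; Medium: Ham's F12 with 0.5% BSA, HEPES 25 mM, pH 7.4; Schedule: 3 h, 37 °C; Technique: bottom-read fluorescence, 550/595 nm.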
NTR1 agonist: NTR1 (human) agonism. NTR1-U2OS beta-arrestin-GFP spot imaging, agonist mode. activation, % at 20 µM. actives 0.17% (n = 330,000);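 active = activation at or above 40% of the spot to cytoplasm intensity ratio, with at least 20 cells analyzed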;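 also: 0% = DMSO without peptide and 100% = 100 nM NTR1 peptide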
Target sequence (P30989 whole entry, looked up): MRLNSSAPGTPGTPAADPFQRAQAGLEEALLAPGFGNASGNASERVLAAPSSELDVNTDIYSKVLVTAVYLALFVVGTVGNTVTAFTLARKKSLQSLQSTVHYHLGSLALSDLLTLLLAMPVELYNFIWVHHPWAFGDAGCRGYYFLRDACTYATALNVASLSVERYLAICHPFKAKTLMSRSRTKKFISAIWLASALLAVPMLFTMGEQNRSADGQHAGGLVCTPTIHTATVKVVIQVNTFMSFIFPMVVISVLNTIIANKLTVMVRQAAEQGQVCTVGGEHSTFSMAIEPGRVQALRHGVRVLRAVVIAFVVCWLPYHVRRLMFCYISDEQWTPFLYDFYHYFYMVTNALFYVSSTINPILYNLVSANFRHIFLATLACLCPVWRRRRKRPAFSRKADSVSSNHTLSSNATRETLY
* = called active by the depositor; i = inactive; ? = inconclusive; . = no result given. Rows were chosen to be rich in hits. Some 1.7% of all compounds tested hit in one or more screens of this group.

SMILES	Vif inh	SR-BI DiI inh	CaV13 FRET inh	V-ATPase pHluor	SR-BI DiI-HDL act	NTR1 agonist
Cc1cc(NC(=O)c2ccc(F)cc2)n(-c2ccccc2)n1	.	13	-7	4	-13	-2
CCOC(=O)C1=C[C@@H](C(C)(C)C)N(S(=O)(=O)c2ccccc2C)[C@H]1c1ccc(Cl)cc1	?	.	-3	.	.	.
NCCCC[C@H]1CN=C(N)N1CCC12CC3CC(CC(C3)C1)C2	8	-21	-6	-5	21	-2
CCOC(=O)c1cc(-c2ccccc2)sc1NC(=S)Nc1cc(C)ccn1	169*	-15	.	-1	15	16
CC(C)CCSc1nc2[nH]ncc2c(=O)[nH]1	-4	.	0	48*	.	2
COc1ccc([N+](=O)[O-])cc1NC(=O)Cc1ccc(C)cc1	12	.	-20	-1	.	2
COc1ccc(Oc2ccccc2/C=C/C(=O)O)cc1	16	i	-3	4	536*	-1
COCCOc1ccc(C(F)(F)F)cc1NC(=O)c1ccc(C(F)(F)F)cc1	-6	18	-15	0	-18	4
CC1C(=O)C(C)C(c2cc(Cl)ccc2O)NC1c1cc(Cl)ccc1O (stereo not given)	-5	86*	-1	0	-86	60*
CC(=O)Nc1ccc(-c2ccnc3c2CC(C)(C(=O)NCC2CC2)O3)cc1 (stereo not given)	.	.	-5	.	.	.
C/C=C/c1ccc(OCCNCc2ccccc2)c(OC)c1	70*	-1	-20	-1	1	0
CC(=O)N1CCN(c2ccc(NC(=O)c3ccc4c(c3)OCCO4)cc2Cl)CC1	-4	40	-2	-2	-40	1
Cc1nc(CC(=O)N/N=C/c2ccc(OCC(=O)O)cc2)cs1	7	-15	-3	8	15	1
Cc1ccc(/C=C/C(=O)O)cc1S(=O)(=O)N1CCc2ccccc21	58*	-7	-2	-4	7	0
O=C(NC(O)C(=O)c1ccc(F)cc1)c1ccc(F)cc1 (stereo not given)	-3	-11	-2	8	11	1
CC(C)CCNC(=O)C(c1ccncc1)N(Cc1cccs1)C(=O)Cn1nnc(-c2ccc(F)cc2)n1 (stereo not given)	?	31	-6	0	-31	-4
N/C(=N\OC(=O)COc1ccc(Br)cc1Cl)c1ccccn1	-6	-13	-5	22*	13	1
Cc1cccn2c(=O)c3cc(C(N)=S)c(=N)n(CCCOC(C)C)c3nc12	-11	4	34*	6	-4	4
Cc1cc(=O)[nH]c(NN=Cc2cc(Br)ccc2O)n1	-6	97*	-7	-6	-97	.
Cc1cccc(NC(=O)CSc2nnc(-c3ccc(S(=O)(=O)N4CCCC4)cc3)o2)c1	10	2	-5	-1	-2	0
CC(=O)c1c(C)[nH]c(C(=O)Nc2ccc(Cl)c(S(=O)(=O)N3CCOCC3)c2)c1C	0	79*	-2	-2	-79	5
O=C(O)CSc1nnc(NC(=O)CN2CCOCC2)s1	13	-19	-14	-1	19	-1
Cc1ccc(C(=O)Nc2cccc(NC(=O)CN3CCCCC3)c2)cc1	2	23	5	-3	-23	0
CC(C)(C)c1ccc(C(=O)OCC(=O)Nc2cccc(S(=O)(=O)NC3=NCCC3)c2)cc1	4	.	-5	.	.	.
c1ccc(CCC2CCCCN2Cc2cn[nH]c2-c2cc3ccccc3o2)nc1 (stereo not given)	2	-20	-7	0	20	1
SMILES	Vif inh	SR-BI DiI inh	CaV13 FRET inh	V-ATPase pHluor	SR-BI DiI-HDL act	NTR1 agonist
Oc1ccccc1Nc1nc(-c2ccccc2O)nc2ccccc12	-4	93*	-2	0	-93	6
CC(=O)C1=C(C)NC(SCC(=O)c2ccccc2)=C(C#N)C1c1ccco1 (stereo not given)	.	.	.	.	.	7
Cc1nnc(SCCC(C)C)[nH]c1=O	-1	-96	-4	-3	96*	0
COC(=O)[C@@H]1C[C@H]2CC[C@H](O)C[C@H]2N1Cc1ccc(C)s1	2	-60	-7	0	60*	-4
Cc1cc(NC(=O)CS(=O)(=O)c2ccc(Cl)cc2)no1	9	-13	-2	5	13	0
CC(C)(CO)NC(=O)CC1C(=O)NCCN1Cc1ccc(-c2ccccc2)cc1 (stereo not given)	2	25	-3	6	-25	2
O=C(N/N=C/c1cc(Cl)ccc1O)C(=O)Nc1ccccc1OC(F)(F)C(F)F	4	119*	.	2	-119	.
O=C1C=CC(=O)c2c(O)c(N3CCN(CCO)CC3)c(Cl)c(O)c21	127*	35	-8	-2	-35	.
CCOc1cccc(C(=O)Nc2ccc(N(CC)CC)cc2)c1	.	55	-4	-1	-55	-1
NC(c1csc(Nc2ccc(C(=O)c3ccccc3)cc2)n1)C1CCCCC1 (stereo not given)	65*	.	-11	.	.	.
Cn1cnc(S(=O)(=O)Nc2ccc(C(F)(F)F)cc2)c1	16	-9	.	-1	9	1
O=C(/C=C/c1ccccc1[N+](=O)[O-])NCCc1ccc(F)cc1	-2	-9	1	-3	9	2
Fc1ccc(-c2nc(-c3cccs3)[nH]c2-c2ccc(F)cc2)cc1	-2	59	-5	2	-59	17
O=C(NCc1cccc(F)c1)C1CCN(C(=O)c2sccc2-n2cccc2)CC1	2	50	-6	-1	-50	0
COC(=O)c1sc2nc3c(cc2c1N)COC(C)(C)C3	-3	-170	.	0	170*	2
Cc1ccc(OCC(=O)Nc2ccc(C)c(S(=O)(=O)N3CCCCCC3)c2)c([N+](=O)[O-])n1	5	74*	-8	1	-74	3
O=C(NC1CCC(O)CC1)c1cc(-c2ccc(Cl)cc2)nc2ccccc12 (stereo not given)	5	77*	-3	4	-77	3
CCN1CC=C2C(C1)C(c1ccc(Cl)s1)C(C#N)=C(N)C2(C#N)C#N (stereo not given)	87*	9	-4	-4	-9	.
Cc1cccnc1Nc1nc(-c2ccc(O)cc2O)cs1	-30	71*	0	6	-71	7
CC(NC(=O)c1ccco1)C(=O)OC(C)C(=O)NCc1ccccc1 (stereo not given)	-1	7	1	-2	-7	2
CCCCN1C(=O)C(=O)N(c2ccccc2)C1=S	6	3	-5	8.8*	-3	3

Source: PubChem BioAssay
